{"source": "paper PMC2757082", "about": "(Biopolymers, 2009)", "type_in_all_cases": "biochemical", "key": {"[1]": {"biological_target": "T1, F1Fo-ATPase in bovine SMPs (Bos taurus, UniProt P00829)", "assay": "Bovine SMP ATP hydrolysis steady-state kinetic assay", "conditions": "for Vmax2 (maximal catalytic rate of ESI complex) / Ki: Bovine, ±SE"}, "[2]": {"biological_target": "F1Fo-ATPase from E. coli in liposomes (Escherichia coli, UniProt P0ABB4)", "sequence (P0ABB4 2-460 limits assumed)": "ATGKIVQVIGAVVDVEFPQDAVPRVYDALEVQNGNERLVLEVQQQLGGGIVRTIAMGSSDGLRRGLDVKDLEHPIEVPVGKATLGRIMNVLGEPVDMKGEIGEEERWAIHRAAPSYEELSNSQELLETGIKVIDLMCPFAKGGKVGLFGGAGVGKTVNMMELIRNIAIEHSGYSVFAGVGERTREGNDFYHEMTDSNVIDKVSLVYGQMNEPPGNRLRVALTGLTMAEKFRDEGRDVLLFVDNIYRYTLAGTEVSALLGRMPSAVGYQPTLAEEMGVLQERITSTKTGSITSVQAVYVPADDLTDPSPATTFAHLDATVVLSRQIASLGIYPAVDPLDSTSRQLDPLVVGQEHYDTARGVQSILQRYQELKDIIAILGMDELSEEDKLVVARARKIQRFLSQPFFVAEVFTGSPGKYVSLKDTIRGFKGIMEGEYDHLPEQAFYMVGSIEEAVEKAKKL"}, "[3]": {"biological_target": "E. coli membrane F1Fo-ATPase (Escherichia coli, UniProt P0ABB4)", "assay": "E. coli everted membrane ATP hydrolysis steady-state kinetic assay", "how_it_was_run": "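Everted membrane vesicles came from E. coli strain LE392 and were used at 33 μg mL⁻¹, with 5 mM KCN to block chemiosmotic phosphorylation. ATP hydrolysis was read by the NADH-coupled assay, with aurovertin at 1% DMSO final. Michaelis-Menten fits of initial velocity gave apparent kinetic parameters at each inhibitor concentration. Secondary plots were fit with eqs 2–4, assuming residual catalytic activity at saturating inhibitor.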"}, "[4]": {"biological_target": "T1, F1Fo-ATPase in bovine SMPs", "assay": "Bovine SMP ATP synthesis steady-state kinetic assay", "conditions": "for Ki: Bovine, ±SE", "how_it_was_run": "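ATP synthesis by bovine heart SMPs was read by coupling ATP production to NADP⁺ reduction at varied ADP (1.875–1200 μM). SMPs were preincubated 5 min with aurovertin (1% DMSO final) or DMSO control before substrate or coupling reagents. Apparent parameters came from Michaelis-Menten fits at each inhibitor level, with secondary plots fit by eqs 2–4. 3D fits of velocity against MgADP and inhibitor used eq 6 (mixed inhibition model).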"}, "[5]": {"conditions": "HMM-based FRET level assignment, presence of aurovertin"}, "[6]": {"conditions": "aurovertin and ATP, Gaussian fit"}, "[7]": {"conditions": "bovine, synthesis vs hydrolysis"}}, "note": "“And” between values parts separate entries of the source, which are not always exact repeats. Equal entries are not always repeated. Where two headings read alike, the source gives them in different places.", "data": [{"smiles": "CC[C@H]1O[C@]2(C)[C@H](OC(C)=O)[C@@]1(C)O[C@@H](/C=C/C=C/C=C/c1oc(=O)cc(OC)c1C)[C@@H]2O", "note": "[aurovertin, Aurovertin B]", "values": [{"measurement": "increase of the value of Vmax/Km", "setting": "[1]; ATP hydrolysis, saturating aurovertin concentrations", "result": 50, "unit": "%"}, {"measurement": "Vmax2 (maximal catalytic rate of ESI complex)", "setting": "[1]; ATP hydrolysis, 3D fit eq 5, n(E)=1, n(ES)=1", "result": "0.23 ± 0.01", "unit": "µmol/min/mg"}, {"measurement": "Vmax2 (maximal catalytic rate of ESI complex)", "setting": "[1]; ATP hydrolysis, 3D fit eq 5, n(E)=2, n(ES)=1", "result": "0.22 ± 0.01", "unit": "µmol/min/mg"}, {"measurement": "mechanism of inhibition of ATP hydrolysis", "setting": "[1]; bovine SMPs", "result": "mixed mechanism of inhibition"}, {"measurement": "Ki", "setting": "[1]; read-out: Ki(E), ATP hydrolysis, 3D fit eq 5, n(E)=1, n(ES)=1", "result": "820 ± 250", "unit": "nM"}, {"measurement": "Ki", "setting": "[1]; read-out: Ki(E), ATP hydrolysis, 3D fit eq 5, n(E)=2, n(ES)=1", "result": "960 ± 250", "unit": "nM"}, {"measurement": "Ki", "setting": "[1]; read-out: Ki(ES), ATP hydrolysis, 3D fit eq 5, n(E)=1, n(ES)=1", "result": "119 ± 17", "unit": "nM"}, {"measurement": "Ki", "setting": "[1]; read-out: Ki(ES), ATP hydrolysis, 3D fit eq 5, n(E)=2, n(ES)=1", "result": "120 ± 17", "unit": "nM"}, {"measurement": "decrease of the value of Vmax for catalysis of ATP hydrolysis", "setting": "[1]; saturating aurovertin, fit eq 2-4, n=1", "result": "~ 2.5 fold"}, {"measurement": "remaining activity (turnover ratio in presence and absence of aurovertin)", "setting": "[2]; 20 μM drug, 1 mM ATP", "result": "about 60%"}, {"measurement": "dwell time decay component τ", "setting": "[2]; [5]", "result": "28 ± 11", "unit": "ms"}, {"measurement": "dwell time rise time τ", "setting": "[2]; [5]", "result": "16 ± 8", "unit": "ms"}, {"measurement": "proximity factor P maximum, H level", "setting": "[2]; [6]", "result": 0.75}, {"measurement": "proximity factor P maximum, L level", "setting": "[2]; [6]", "result": 0.31}, {"measurement": "proximity factor P maximum, M level", "setting": "[2]; [6]", "result": 0.51}, {"measurement": "fraction of F1Fo-ATPases showing stepwise changing FRET levels", "setting": "[2]; saturating (20 μM) aurovertin, of 3685 marked photon bursts", "result": 10.4, "unit": "%"}, {"measurement": "Vmax2 (maximal catalytic rate of ESI complex)", "setting": "[3]; E. coli, 3D fit eq 5, n(E)=2, n(ES)=1, ±SE", "result": "0.06 ± 0.01", "unit": "µmol/min/mg"}, {"measurement": "residual activity at saturating aurovertin", "setting": "[3]; everted E. coli membranes, eq 5 fit", "result": "~ 20% and 20%"}, {"measurement": "Ki", "setting": "[3]; read-out: Ki(E), E. coli, 3D fit eq 5, n(E)=2, n(ES)=1, ±SE", "result": "430 ± 70", "unit": "nM"}, {"measurement": "Ki", "setting": "[3]; read-out: Ki(ES), E. coli, 3D fit eq 5, n(E)=2, n(ES)=1, ±SE", "result": "150 ± 20", "unit": "nM"}, {"measurement": "enzyme activity at saturating substrate and inhibitor concentrations", "setting": "[4]; ATP synthesis", "result": "inactive"}, {"measurement": "increase in the value of the apparent Km", "setting": "[4]; ATP synthesis, bovine SMPs", "result": "> 2", "unit": "fold"}, {"measurement": "mechanism of inhibition of ATP synthesis", "setting": "[4]; bovine SMPs", "result": "mixed inhibitor"}, {"measurement": "decrease of Ki(E) during ATP synthesis versus hydrolysis", "setting": "[4]; [7]", "result": 60, "unit": "fold"}, {"measurement": "decrease of Ki(ES) during ATP synthesis versus hydrolysis", "setting": "[4]; [7]", "result": 5, "unit": "fold"}, {"measurement": "Ki", "setting": "[4]; read-out: Ki(E), ATP synthesis, 3D fit eq 6, n(E)=1, n(ES)=1", "result": "13 ± 4", "unit": "nM"}, {"measurement": "Ki", "setting": "[4]; read-out: Ki(E), ATP synthesis, 3D fit eq 6, n(E)=2, n(ES)=1", "result": "16 ± 2", "unit": "nM"}, {"measurement": "Ki", "setting": "[4]; read-out: Ki(ES), ATP synthesis, 3D fit eq 6, n(E)=1, n(ES)=1", "result": "22 ± 3", "unit": "nM"}, {"measurement": "Ki", "setting": "[4]; read-out: Ki(ES), ATP synthesis, 3D fit eq 6, n(E)=2, n(ES)=1", "result": "25 ± 4", "unit": "nM"}]}]}
